The results in this text go back to ChEMBL document CHEMBL2157939 (J Med Chem, 2012).

The source made the active and inactive calls.

Data set [1] concerns Rattus norvegicus. In words: Antinociceptive activity in iv dosed Sprague-Dawley rat chronic constriction injury model assessed as paw withdrawal threshold to von Frey filament-induced pain administered as bolus injection. The data set is classed as functional. The method in brief:
(§1)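 Male SD rats (160−200 g at purchase) with CCI of left sciatic nerve (four loose silk ligatures, Bennett-Xie) under isoflurane. Single iv bolus doses 0.16 to 16 μmol/kg.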

The test system of data set [2] is Rattus norvegicus. In words: Antinociceptive activity in Sprague-Dawley rat chronic constriction injury model assessed as reduction in Von Frey filament-induced mechanical allodynia in ipsilateral hind paw at 8 umol/kg, po. The data set is classed as functional, organism-based.
For data set [3], the system named is Rattus norvegicus. In words: Antinociceptive activity in Sprague-Dawley rat chronic constriction model assessed as reduction in Von Frey filament-induced mechanical allodynia in contralateral hind paw at 8 umol/kg, po. The format is functional, organism-based.
Data set [4] concerns Rattus norvegicus. The data set is described as follows: Antinociceptive activity in Sprague-Dawley rat chronic constriction model assessed as reduction in Von Frey filament-induced mechanical allodynia in ipsilateral hind paw at 2 umol/kg, iv administered as bolus injection 5 mins post-naloxone coadministration. The format is functional, organism-based. Summed up: (§2)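 CCI rats (n = 6) given single sc naloxone hydrochloride 10 mg/kg or vehicle 5 min before single iv bolus of test item.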

Data set [5] has as its system Rattus norvegicus. In words: Antinociceptive activity in po dosed Sprague-Dawley rat chronic constriction injury model assessed as reduction in Von Frey filament-induced mechanical allodynia in ipsilateral hind paw. The data set is classed as functional.
The subject of data set [6] is Rattus norvegicus. The data set is described as follows: Antinociceptive activity in Sprague-Dawley rat chronic constriction model assessed as reduction in Von Frey filament-induced mechanical allodynia in contralateral hind paw at 2 umol/kg, iv administered as bolus injection. The data set is classed as functional, organism-based.
The nature of data set [7]: Selectivity ratio of Ki for kappa-opioid receptor to Ki for mu-opioid receptor. The method in brief:
(§3)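 Competitive displacement scintillation proximity assay on frozen membranes from CHO-K1 cells stably expressing human MOR, DOR or KOR, with wheatgerm agglutinin-coated SPA beads. Labels: MOR [3H]DAMGO, DOR [3H]DPDPE, KOR [3H]diprenorphine. Eight compound concentrations from 10 pM to 1 μM. Three independent experiments, each in triplicate, reported as mean ± SEM. The ratio is each Ki divided by the MOR Ki.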

Data set [8] can be described thus: Half life in human plasma at 1 mg/ml by RP-HPLC analysis. The format is ADME, cell-free.
Data set [9] relates to Rattus norvegicus. The data set is described as follows: Antinociceptive activity in Sprague-Dawley rat chronic constriction injury model assessed as paw withdrawal threshold to von Frey filament-induced pain at 5 and 16 umol/kg, iv administered as bolus injection measured at 15 mins. The format is functional, organism-based. The method in brief:
as §1

Data set [10] in a line: Apparent permeability across human Caco2 cells at 200 uM by LC/MS analysis. The settings on record: Caco-2. The data set is classed as ADME, cell-based. Summed up: (§4)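 Caco-2 monolayers (passages 55−75; DMEM with 10% FBS, 1% L-glutamine, 1% nonessential amino acids, 37 °C, 5% CO2) used for apparent permeability; compound quantified by LC-MS.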
The subject of data set [11] is Rattus norvegicus. In words: Induction of constipation in fasted Sprague-Dawley rat assessed as inhibition of castor oil-induced diarrhea at 16 umol/kg, po administered 5 mins prior to castor-oil challenge measured up to 8 hrs. The format is organism-based. The note with it: in vivo. Summed up:
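Drug-naive rats, 200−250 g, fasted ~16 h with water, then 1 h in individual wire-mesh cages without food or water. Oral test item or vehicle; 5 min later 1 mL castor oil by gavage. Diarrhea presence checked hourly to 8 h, scored by fecal boli weight and consistency.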

Data set [12] can be described thus: Selectivity ratio of Ki for delta-opioid receptor to Ki for mu-opioid receptor. The method in brief:
as §3

Data set [13] concerns Rattus norvegicus. In words: Effect on gastrointestinal motility in fasted Sprague-Dawley rat assessed as gastrointestinal propulsion of charcoal meal at 16 umol/kg, po administered prior to charcoal meal measured after 1 hr ( Rvb = 66.5 3.8% ). The data set is classed as ADME, organism-based. The settings on record: in vivo. Summed up: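 Rats 200−250 g fasted ~16 h (water allowed), n = 8 per group, dosed orally just before gavage of 1 mL aqueous 10% activated charcoal/5% gum Arabic. Killed 1 h later (ip pentobarbital, cervical dislocation); small intestine length pylorus to ileocecal junction and farthest charcoal front measured as % propulsion.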

Data set [14] deals with Rattus norvegicus. The data set is described as follows: Antinociceptive activity in Sprague-Dawley rat chronic constriction model assessed as reduction in Von Frey filament-induced mechanical allodynia in ipsilateral hind paw at 5 umol/kg, iv administered as bolus injection 5 mins post-naloxone coadministration. The data set is classed as functional, organism-based. Summed up:
as §2

For data set [15], the system named is Rattus norvegicus. The data set is described as follows: Antinociceptive activity in Sprague-Dawley rat chronic constriction injury model assessed as reduction in Von Frey filament-induced mechanical allodynia in ipsilateral hind paw at 8 and 16 umol/kg, po at 0.75 to 1 hr. The data set is classed as functional, organism-based.
For data set [16], the target named is T1, Mu-type opioid receptor (Homo sapiens, UniProt P35372). The data set is described as follows: Agonist activity at mu-opioid receptor in human SH-SY5Y cells assessed as inhibition of forskolin-stimulated cAMP accumulation after 30 mins by immunoassay. The data set is classed as functional, cell-based.
T1 sequence (P35372 whole entry): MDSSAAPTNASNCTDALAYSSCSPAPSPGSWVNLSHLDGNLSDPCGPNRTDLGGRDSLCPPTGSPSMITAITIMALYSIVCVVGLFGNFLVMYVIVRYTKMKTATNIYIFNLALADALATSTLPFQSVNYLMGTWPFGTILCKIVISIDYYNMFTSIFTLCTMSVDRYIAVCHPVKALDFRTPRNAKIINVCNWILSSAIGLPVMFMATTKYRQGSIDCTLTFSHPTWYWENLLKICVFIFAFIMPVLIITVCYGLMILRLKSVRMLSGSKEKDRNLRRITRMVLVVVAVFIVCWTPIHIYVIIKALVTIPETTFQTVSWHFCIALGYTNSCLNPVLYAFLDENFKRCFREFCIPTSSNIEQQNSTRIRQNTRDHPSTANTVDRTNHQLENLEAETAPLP
Data set [17] deals with Caco-2. In words: Permeability across human Caco2 cells at 200 µM by LC/MS analysis in presence of glucose. The data set is classed as ADME, cell-based. The note with it: caco-2, 200 µM. The method in brief: as §4
Data set [18] deals with Rattus norvegicus. The data set is described as follows: Antinociceptive activity in Sprague-Dawley rat chronic constriction injury model assessed as paw withdrawal threshold to von Frey filament-induced pain at 5 and 16 umol/kg, iv administered as bolus injection measured up to 1.5 hrs. The data set is classed as functional, organism-based. Summed up: as §1
Data set [19] relates to Rattus norvegicus. In words: Antinociceptive activity in Sprague-Dawley rat chronic constriction model assessed as reduction in Von Frey filament-induced mechanical allodynia in contralateral hind paw at 5 umol/kg, iv administered as bolus injection. The data set is classed as functional, organism-based.
Data set [20] has as its target Delta-type opioid receptor (Homo sapiens, UniProt P41143). The data set is described as follows: Displacement of [3H]DPDPE from delta-opioid receptor expressed in CHOK1 cells after overnight incubation by scintillation proximity assay. The format is cell-based, CHO-K1. The method in brief:
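Competitive displacement of [3H]DPDPE from human DOR in membranes of stably transfected CHOK1 cells, WGA-coated SPA beads. Eight concentrations, 10 pM to 1 μM; three independent experiments in triplicate, mean ± SEM.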

Data set [21] deals with Rattus norvegicus. The data set is described as follows: Antinociceptive activity in Sprague-Dawley rat chronic constriction injury model assessed as reduction in Von Frey filament-induced mechanical allodynia in ipsilateral hind paw at 8 and 16 umol/kg, po up to 2 hrs. The data set is classed as functional, organism-based.
For data set [22], the target named is T1, Mu-type opioid receptor. The data set is described as follows: Displacement of [3H]DAMGO from mu-opioid receptor expressed in CHOK1 cells after overnight incubation by scintillation proximity assay. The format is cell-based, CHO-K1.
Data set [23] concerns Caco-2. In words: Permeability across human Caco2 cells at 200 µM by LC/MS analysis in presence of galactose. The data set is classed as ADME, cell-based. The note with it: caco-2, 200 µM. The method in brief: as §4
Data set [24] concerns Caco-2. The data set is described as follows: Permeability across human Caco2 cells at 200 µM by LC/MS analysis in presence of lactose. The data set is classed as ADME, cell-based. The settings on record: caco-2, 200 µM. The method in brief:
as §4

In a further data set the test system is Plasma. In words: Plasma concentration in Sprague-Dawley rat at 10 umol/kg, po from 30 to 60 mins by LC/MS analysis. The format is ADME, organism-based. The note with it: in vivo, BLD = below limit of detection. Summed up: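 Male SD rats, 280−310 g, gavaged with 500 μL of […] aqueous solution (10 μmol/kg). Tail-vein blood at 30, 60, 90 min into heparin tubes; plasma protein-precipitated with 3 volumes acetonitrile, supernatant quantified by LC-MS; n = 4.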

For data set [25], the system named is Rattus norvegicus. The data set is described as follows: Antinociceptive activity in Sprague-Dawley rat chronic constriction injury model assessed as paw withdrawal threshold to von Frey filament-induced pain 16 umol/kg, iv administered as bolus injection measured at 15 mins. The data set is classed as functional, organism-based. Summed up:
as §1

Delta-type opioid receptor, sequence (P41143 whole entry): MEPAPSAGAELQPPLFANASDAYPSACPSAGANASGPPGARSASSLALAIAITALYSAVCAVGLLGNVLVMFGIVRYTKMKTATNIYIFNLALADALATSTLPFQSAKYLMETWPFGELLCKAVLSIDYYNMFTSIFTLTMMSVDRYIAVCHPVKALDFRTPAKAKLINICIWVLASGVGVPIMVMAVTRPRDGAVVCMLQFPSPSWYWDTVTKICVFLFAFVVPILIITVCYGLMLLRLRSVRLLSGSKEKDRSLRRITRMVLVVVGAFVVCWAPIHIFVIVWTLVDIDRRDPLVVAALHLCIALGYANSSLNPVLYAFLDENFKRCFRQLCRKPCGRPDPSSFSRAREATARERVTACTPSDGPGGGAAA

As to `CN1CC[C@]23c4c5ccc(O)c4O[C@H]2[C@@H](O)C=C[C@H]3[C@H]1C5` [MORPHINE], the median effective dose (ED50) in the data set on Rattus norvegicus [1] turned out to be 2.6 µmol/kg; in the data set with Rattus norvegicus [5], 20.7 µmol/kg. Also, the result in the data set on Rattus norvegicus [2], in the data set with Rattus norvegicus [3] and in the data set on Rattus norvegicus [6] was Active. Also, the result in the data set on Rattus norvegicus [4] was inactive.
On to `NC(=O)[C@H](Cc1ccccc1)NC(=O)[C@H](Cc1c[nH]c2ccccc12)NC(=O)[C@@H]1CCCN1C(=O)[C@H](Cc1ccc(O)cc1)NC(=O)CCC(=O)N[C@@H]1O[C@H](CO)[C@@H](O[C@@H]2O[C@H](CO)[C@H](O)[C@H](O)[C@H]2O)[C@H](O)[C@H]1O`, for which the 50% effective dose (ED50) in the data set on Rattus norvegicus [1] is 8.3 µmol/kg; in the data set with Rattus norvegicus [5], 19.6 µmol/kg. In addition, the results for the Ratio Ki in [7] and in [12] were 105 and 319, respectively. In [8], this molecule showed a half-life at 1 mg/ml of 57.3 min. The result in the data set with Rattus norvegicus [9], with Rattus norvegicus [15], with Rattus norvegicus [18] and with Rattus norvegicus [21] was Active. The Papp at 200 µM in [10] stood at 76 ×10⁻⁶ cm/s. Besides, the outcome in the data set with Rattus norvegicus [3], in the data set on Rattus norvegicus [14] and in the data set with Rattus norvegicus [19] was inactive. Further, the Activity entry in the data set with Rattus norvegicus [11] is “Non-toxic”; with Rattus norvegicus [5], “Dose-dependent effect”; in the data set on Rattus norvegicus [13] it was 58.5%. Further, the concentration for half-maximal inhibition (IC50) on Mu-type opioid receptor [16] was found to be 590 nM. Besides, the values for the permeability result in the data set with Caco-2 [17], with Caco-2 [23] and in the data set on Caco-2 [24] were “permeable”, “impermeable” and “impermeable”, respectively. In addition, the Ki in [20] is 4750 nM; on Mu-type opioid receptor [22] it was 14.9 nM.
As for `CC(C)NCC(O)COc1cccc2ccccc12` (configuration not stated) [PROPRANOLOL], the apparent permeability coefficient (Papp) at 200 µM in data set [10] worked out at 150 ×10⁻⁶ cm/s.
On to `NC(=O)[C@H](Cc1ccccc1)NC(=O)[C@H](Cc1c[nH]c2ccccc12)NC(=O)[C@@H]1CCCN1C(=O)[C@@H](N)Cc1ccc(O)cc1` [ENDOMORPHIN-1], for which, in data set [10], the Papp at 200 µM came to 0.11 ×10⁻⁶ cm/s. Besides, the Cp result in the data set with Plasma is “BLD”. Moreover, in the data set on Rattus norvegicus [25], the outcome was inactive.
